{"data": "Assay results of several laboratories", "target": "Serine/threonine-protein kinase PAK 4 (PAK4, Homo sapiens, UniProt O96013)", "note": "Each line is one published result; the experiments were not run side by side."}
{"Structure (SMILES)": "CCC(=O)N[C@@H]1CC[C@H](C(=O)N(C)c2ccc(-c3nc4ccccc4o3)cc2)C1", "read-out": "cell-free assay", "technique": "competition with immobilised ligand", "concentration": "1 µM", "remaining binding": "100%"}
{"Structure (SMILES)": "N#Cc1ccccc1CSc1nnc2c(n1)[nH]c1ccccc12", "read-out": "binding", "technique": "competition with immobilised ligand", "concentration": "10 µM", "remaining binding": "87%"}
{"Structure (SMILES)": "C[C@H]1CCN(c2nccc(-c3cnn4ncccc34)n2)C1", "read-out": "binding", "concentration": "1 µM", "remaining binding": "95%"}
{"Structure (SMILES)": "Cn1cc(Cl)c2c(Oc3c(F)cc(Nc4cc(Cl)nc(N)n4)cc3F)ccnc21", "read-out": "cell-free assay", "technique": "competition with immobilised ligand", "concentration": "0.1 µM", "remaining binding": "100%"}
{"Structure (SMILES)": "CN(C)c1ncc(F)c(-c2cnn3ncccc23)n1", "read-out": "binding", "concentration": "1 µM", "remaining binding": "80%"}
{"Structure (SMILES)": "O=C(Nc1c[nH]nc1C(=O)NC1CCNCC1)c1cc(F)cc(F)c1", "read-out": "binding", "technique": "competition with immobilised ligand", "concentration": "1 µM", "remaining binding": "100%"}
{"Structure (SMILES)": "CN(C)c1nccc(-c2cnn3ncccc23)n1", "read-out": "binding", "concentration": "1 µM", "remaining binding": "100%"}
{"Structure (SMILES)": "O=C(NCc1ncc(C(F)(F)F)cc1Cl)c1ccc2c(c1)C1(CCS(=O)(=O)CC1)[C@H](C1CC1)N2S(=O)(=O)c1ccc(F)cc1", "read-out": "cell-free assay", "technique": "competition with immobilised ligand", "concentration": "1 µM", "remaining binding": "100%"}
{"Structure (SMILES)": "N[C@H]1CCN(c2nccc(-c3cnn4ncccc34)n2)C1", "read-out": "binding", "concentration": "1 µM", "remaining binding": "88%"}
{"Structure (SMILES)": "O=C(c1ccc(Nc2ncc(Cl)c(-c3ccc(Cl)s3)n2)cc1)N1CCC(N2CCCC2)CC1", "read-out": "binding", "technique": "competition with immobilised ligand", "concentration": "1 µM", "remaining binding": "53%"}
{"Structure (SMILES)": "CN1CCN(c2cnc3c(C4CCN(C(=O)c5ccc(OC(F)(F)F)cc5N)CC4)ncnc3c2)CC1", "read-out": "cell-free assay", "technique": "competition with immobilised ligand", "concentration": "1 µM", "remaining binding": "91%"}
{"Structure (SMILES)": "O=C(NCCCN1CCOCC1)c1ccc(Nc2ncc(Cl)c(-c3ccc(Cl)s3)n2)cc1", "read-out": "binding", "technique": "competition with immobilised ligand", "concentration": "1 µM", "remaining binding": "89%"}
{"Structure (SMILES)": "CN(C)c1nccc(-c2cnc3ncccn23)n1", "read-out": "binding", "concentration": "1 µM", "remaining binding": "88%"}
{"Structure (SMILES)": "Cc1cnc(Nc2ccc(C(=O)N3CCC(N4CCCC4)CC3)cc2)nc1-c1cc2ccccc2s1", "read-out": "binding", "technique": "competition with immobilised ligand", "concentration": "1 µM", "remaining binding": "70%"}
{"Structure (SMILES)": "COc1cnc(Nc2cccc(S(N)(=O)=O)c2)nc1N1CCN(c2ccccc2)CC1", "read-out": "binding", "technique": "competition with immobilised ligand", "concentration": "1 µM", "remaining binding": "95%"}
{"Structure (SMILES)": "C[C@@H]1CN(c2ccc3ncc(-c4ccc5[nH]nc(C6CC6)c5c4)n3n2)C[C@H](C)O1", "read-out": "binding", "technique": "competition with immobilised ligand", "concentration": "0.5 µM", "remaining binding": "83%"}
{"Structure (SMILES)": "Nc1ncc2c(n1)-c1c([nH]c3ccc(C#CC4CC4)cc13)CCCC2", "read-out": "binding", "technique": "competition with immobilised ligand", "concentration": "1 µM", "remaining binding": "76%"}
{"Structure (SMILES)": "O=C(NC[C@@H]1[C@H]2CN(C(=O)OCc3cc(C(F)(F)F)cc(C(F)(F)F)c3)C[C@@H]12)c1ccc2[nH]nnc2c1", "read-out": "cell-free assay", "technique": "competition with immobilised ligand", "concentration": "1 µM", "remaining binding": "100%"}
{"Structure (SMILES)": "FC(F)(F)Oc1cccc(-c2cnc3ccc(-c4ccncc4)nn23)c1", "read-out": "cell-free assay", "technique": "competition with immobilised ligand", "concentration": "5 µM", "remaining binding": "47%"}
{"Structure (SMILES)": "COc1ncc2cc3ccccc3nc2c1C#N", "read-out": "cell-free assay", "technique": "competition with immobilised ligand", "concentration": "5 µM", "remaining binding": "97%"}
{"Structure (SMILES)": "CS(=O)(=O)NCC[C@H](NC(=O)c1cncc2c1cnn2-c1ccc(F)cc1)c1ccnc(S(C)(=O)=O)c1", "read-out": "cell-free assay", "technique": "competition with immobilised ligand", "concentration": "1 µM", "remaining binding": "100%"}
{"Structure (SMILES)": "c1cnn2ncc(-c3ccnc(N4CCC45COC5)n3)c2c1", "read-out": "binding", "concentration": "1 µM", "remaining binding": "96%"}
{"Structure (SMILES)": "O=C(NS(=O)(=O)c1ccc(NCC2CCOCC2)c([N+](=O)[O-])c1)c1ccc(N2CCN(Cc3ccc(C(F)(F)F)cc3-c3ccc(Cl)cc3)CC2)cc1Oc1cnc2[nH]ccc2c1", "read-out": "cell-free assay", "technique": "competition with immobilised ligand", "concentration": "1 µM", "remaining binding": "93%"}
{"Structure (SMILES)": "CNC(=O)[C@@H]1CC[C@@H](n2c(-c3ccc4cnccc4c3)nc3ccc(C(=O)NCc4cccc(C(N)=O)c4)cc32)C1", "read-out": "binding", "technique": "competition with immobilised ligand", "concentration": "1 µM", "remaining binding": "100%"}
{"Structure (SMILES)": "CN(c1nccc(-c2cnn3ncccc23)n1)C1CC1", "read-out": "binding", "concentration": "1 µM", "remaining binding": "100%"}
